The source made the active and inactive calls. No cut-off for these calls is given here.

Test [1] deals with Triticum aestivum. Kind of test: Inhibition of stem growth of Triticum aestivum at 100 mg/L. Type of test: functional. In outline: (§1)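 Seeds of each species were grown in Petri dishes with 10 seeds per dish, at 28 °C, 70–80% RH, 16:8 h light:dark photoperiod and 3000 lx light for 5 days. Root and stem lengths were measured for the 10 seeds and averaged. Each test and its controls were run in three replicates, and the data were given probit analysis.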

Test [2] has as its system Triticum aestivum. Kind of test: Inhibition of root growth of Triticum aestivum at 100 mg/L. Type of test: functional. The method in brief:
as §1

Test [3] relates to Echinochloa crus-galli. Kind of test: Inhibition of stem growth of Echinochloa crus-galli at 100 mg/L. The class given is functional. The method in brief: as §1
Test [4] has as its system Echinochloa crus-galli. Kind of test: Inhibition of root growth of Echinochloa crus-galli at 100 mg/L. Type of test: functional. The method in brief:
as §1

The test system of test [5] is Sorghum bicolor. As to the kind of experiment: Inhibition of stem growth of Sorghum bicolor at 100 mg/L. Type of test: functional. In outline:
as §1

Test [6] relates to Sorghum bicolor. As to the kind of experiment: Inhibition of root growth of Sorghum bicolor at 100 mg/L. The class given is functional. In outline:
as §1

For test [7], the system named is Brassica rapa subsp. oleifera. As to the kind of experiment: Inhibition of stem growth of Brassica campestris at 100 mg/L. Type of test: functional. The method in brief: as §1
Test [8] has as its system Brassica rapa subsp. oleifera. As to the kind of experiment: Inhibition of root growth of Brassica campestris at 100 mg/L. The class given is functional. The method in brief: as §1
Test [9] concerns Radish. Kind of test: Inhibition of stem growth of Raphanus sativus at 100 mg/L. The class given is functional. The method in brief:
as §1

Test [10] concerns Radish. Kind of test: Inhibition of root growth of Raphanus sativus at 100 mg/L. The class given is functional. The method in brief:
as §1

The test system of test [11] is Cucumis sativus. Kind of test: Inhibition of stem growth of Cucumis sativus at 100 mg/L. Type of test: functional. The method in brief: as §1
In test [12] the test system is Cucumis sativus. Kind of test: Inhibition of root growth of Cucumis sativus at 100 mg/L. Type of test: functional. In outline:
as §1

A further test concerns Aphis. As to the kind of experiment: Insecticidal activity against Aphis medicagini at 250 mg/L. The class given is functional. The method in brief: (§2)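 Groups of 10 of each species were placed in glass Petri dishes and sprayed with test solution using a Potter sprayer. After air-drying, they were held under normal rearing conditions. Mortality at 72 h was taken from the number and size of live larvae relative to untreated controls.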

For test [13], the system named is Triticum aestivum. Kind of test: Herbicidal activity against Triticum aestivum at 450 g ai/ha in greenhouse in vivo test. The class given is functional, organism-based.
Test [14] concerns Echinochloa crus-galli. Kind of test: Herbicidal activity against Echinochloa crus-galli at 450 g ai/ha in greenhouse in vivo test. The class given is functional, organism-based.
Test [15] relates to Sorghum bicolor. As to the kind of experiment: Herbicidal activity against Sorghum bicolor at 450 g ai/ha in greenhouse in vivo test. The class given is functional, organism-based.
The subject of test [16] is Brassica rapa subsp. oleifera. As to the kind of experiment: Herbicidal activity against Brassica campestris at 450 g ai/ha in greenhouse in vivo test. Type of test: functional, organism-based.
For test [17], the system named is Radish. Kind of test: Herbicidal activity against Raphanus sativus at 450 g ai/ha in greenhouse in vivo test. The class given is functional, organism-based.
Test [18] relates to Cucumis sativus. Kind of test: Herbicidal activity against Cucumis sativus at 450 g ai/ha in greenhouse in vivo test. Type of test: functional, organism-based.
The next test concerns Tetranychus cinnabarinus. As to the kind of experiment: Insecticidal activity against Tetranychus cinnabarinus at 250 mg/L. The class given is functional. The method in brief:
as §2

Usually inhibition stands for the share of the control response that was lost under treatment. As for `Cc1ccccc1CSc1nnc(Cn2nnn(-c3ccc(Cl)cc3)c2=O)s1`, the inhibition at 100 µg/mL in the test on Triticum aestivum [1] is 60%; in the test with Triticum aestivum [2], 60%; in the test with Echinochloa crus-galli [3], 70%; in the test with Echinochloa crus-galli [4], 60%; with Sorghum bicolor [5] it was 30%; with Sorghum bicolor [6], 0%. For the same compound, the inhibition at 100 µg/mL came to 30% in test [7]; 50% in [8]; 40% with Radish [9]; 40% in the test on Radish [10]; 0% in the test with Cucumis sativus [11]; 0% in the test with Cucumis sativus [12]. In addition, the Activity in the test with Aphis and in the test on Tetranychus cinnabarinus was 0% throughout. For the same compound, the outcome (in the test on Triticum aestivum [13]; in the test with Echinochloa crus-galli [14]; with Sorghum bicolor [15]; in test [16]; in the test with Radish [17]; with Cucumis sativus [18]) was inactive.

On to `CCOC(=O)C(C)Sc1nnc(Cn2nnn(-c3ccc(Cl)cc3)c2=O)o1` (stereo not given), for which the inhibition at 100 µg/mL with Triticum aestivum [1], in the test on Triticum aestivum [2], in the test with Echinochloa crus-galli [3], in the test with Echinochloa crus-galli [4], in the test with Sorghum bicolor [5] and in the test with Sorghum bicolor [6] was 0% throughout. In addition, the inhibition at 100 µg/mL worked out at 60% in test [7]; 80% in [8]; 0% in the test on Radish [9]; 0% in the test with Radish [10]; 0% in the test on Cucumis sativus [11]; 0% in the test with Cucumis sativus [12]. For the same compound, the Activity in the test on Aphis worked out at 8.3%; with Tetranychus cinnabarinus, 0%. Besides, the result (in the test on Triticum aestivum [13]; in the test with Echinochloa crus-galli [14]; with Sorghum bicolor [15]; in test [16]; in the test with Radish [17]; in the test with Cucumis sativus [18]) was inactive.

Regarding `O=c1n(Cc2ccc(Br)cc2)nnn1-c1ccc(Cl)cc1`, the inhibition at 100 µg/mL came to 30% in the test with Triticum aestivum [1]; 0% in the test with Triticum aestivum [2]; 0% with Echinochloa crus-galli [3]; 0% in the test on Echinochloa crus-galli [4]; 0% in the test with Sorghum bicolor [5]; 0% in the test on Sorghum bicolor [6]. For the same compound, the inhibition at 100 µg/mL (in test [7]; in [8]; in the test with Radish [9]; with Radish [10]; in the test with Cucumis sativus [11]; in the test with Cucumis sativus [12]) was 0% each time. In addition, the results for the Activity with Aphis and with Tetranychus cinnabarinus were 13.3% and 0%, respectively. The result (in the test with Triticum aestivum [13]; with Echinochloa crus-galli [14]; in the test on Sorghum bicolor [15]; in test [16]; in the test on Radish [17]; in the test on Cucumis sativus [18]) was inactive.

For the compound `O=c1n(Cc2cccc(Cl)c2)nnn1-c1ccc(Cl)cc1`, the inhibition at 100 µg/mL in the test on Triticum aestivum [1], with Triticum aestivum [2], in the test on Echinochloa crus-galli [3], in the test on Echinochloa crus-galli [4], with Sorghum bicolor [5] and in the test on Sorghum bicolor [6] was 0% in each case. Besides, the inhibition at 100 µg/mL (in [7]; in test [8]; in the test with Radish [9]; with Radish [10]; in the test on Cucumis sativus [11]; in the test with Cucumis sativus [12]) was 0% throughout. Moreover, the Activity in the test with Aphis and with Tetranychus cinnabarinus was 0% each time. Moreover, the outcome (in the test on Triticum aestivum [13]; with Echinochloa crus-galli [14]; in the test on Sorghum bicolor [15]; in test [16]; with Radish [17]; with Cucumis sativus [18]) was inactive.

Regarding `CCCCCCSc1nnc(Cn2nnn(-c3ccc(Cl)cc3)c2=O)s1`, the inhibition at 100 µg/mL turned out to be 30% in the test on Triticum aestivum [1]; 0% in the test on Triticum aestivum [2]; 0% in the test with Echinochloa crus-galli [3]; 0% with Echinochloa crus-galli [4]; 40% with Sorghum bicolor [5]; 60% in the test with Sorghum bicolor [6]. Also, the inhibition at 100 µg/mL in test [7] is 40%; in test [8] it was 70%; with Radish [9], 30%; with Radish [10], 40%; in the test with Cucumis sativus [11], 0%; with Cucumis sativus [12], 0%. Also, the Activity with Aphis was determined as 0%; in the test on Tetranychus cinnabarinus, 4.3%. Further, the outcome (in the test with Triticum aestivum [13]; with Echinochloa crus-galli [14]; in the test on Sorghum bicolor [15]; in test [16]; in the test on Radish [17]; in the test with Cucumis sativus [18]) was inactive.

Regarding `CCCSc1nnc(Cn2nnn(-c3ccc(Cl)cc3)c2=O)s1`, the inhibition at 100 µg/mL with Triticum aestivum [1] worked out at 70%; with Triticum aestivum [2], 70%; in the test on Echinochloa crus-galli [3] it was 80%; with Echinochloa crus-galli [4], 80%; with Sorghum bicolor [5], 0%; in the test on Sorghum bicolor [6] it was 80%. The inhibition at 100 µg/mL came out at 60% in test [7]; 70% in test [8]; 70% in the test with Radish [9]; 70% in the test on Radish [10]; 70% with Cucumis sativus [11]; 50% in the test with Cucumis sativus [12]. Besides, the Activity with Aphis and in the test with Tetranychus cinnabarinus was 0% throughout. In addition, the result (in the test on Triticum aestivum [13]; in the test on Echinochloa crus-galli [14]; in the test with Sorghum bicolor [15]; in test [16]; with Radish [17]; with Cucumis sativus [18]) was inactive.

On to `Cc1ccccc1Cn1nnn(-c2ccc(Cl)cc2)c1=O`, for which the inhibition at 100 µg/mL in the test with Triticum aestivum [1] was found to be 30%; in the test on Triticum aestivum [2], 0%; in the test with Echinochloa crus-galli [3], 0%; in the test on Echinochloa crus-galli [4] it was 0%; in the test on Sorghum bicolor [5] it was 0%; with Sorghum bicolor [6], 0%. Moreover, the inhibition at 100 µg/mL (in test [7]; in test [8]; with Radish [9]; in the test with Radish [10]; in the test on Cucumis sativus [11]; in the test on Cucumis sativus [12]) was 0% in each case. Moreover, the Activity in the test with Aphis was found to be 21.7%; in the test with Tetranychus cinnabarinus, 2.9%. In addition, the outcome (in the test on Triticum aestivum [13]; with Echinochloa crus-galli [14]; with Sorghum bicolor [15]; in [16]; in the test on Radish [17]; in the test on Cucumis sativus [18]) was inactive.

`Cc1ccc(Cn2nnn(-c3ccc(Cl)cc3)c2=O)cc1`: the inhibition at 100 µg/mL in the test with Triticum aestivum [1], in the test with Triticum aestivum [2], in the test with Echinochloa crus-galli [3], in the test on Echinochloa crus-galli [4], in the test on Sorghum bicolor [5] and with Sorghum bicolor [6] was 0% each time. For the same compound, the inhibition at 100 µg/mL (in test [7]; in test [8]; in the test with Radish [9]; in the test with Radish [10]; in the test with Cucumis sativus [11]; in the test with Cucumis sativus [12]) was 0% in each case. Further, the Activity was 3.3% in the test with Aphis and 0% in the test on Tetranychus cinnabarinus. Moreover, the outcome (in the test on Triticum aestivum [13]; with Echinochloa crus-galli [14]; in the test on Sorghum bicolor [15]; in test [16]; with Radish [17]; with Cucumis sativus [18]) was inactive.

Turning to `CCOC(=O)CSc1nnc(Cn2nnn(-c3ccc(Cl)cc3)c2=O)s1`, the inhibition at 100 µg/mL in the test on Triticum aestivum [1] was 60%; in the test on Triticum aestivum [2], 50%; in the test on Echinochloa crus-galli [3], 0%; with Echinochloa crus-galli [4], 0%; in the test with Sorghum bicolor [5] it was 50%; with Sorghum bicolor [6], 30%. Further, the inhibition at 100 µg/mL in test [7] was 50%; in [8], 70%; in the test on Radish [9], 60%; in the test with Radish [10], 70%; with Cucumis sativus [11] it was 30%; in the test on Cucumis sativus [12], 50%. The Activity in the test on Aphis came out at 0%; in the test with Tetranychus cinnabarinus it was 80%. Moreover, the outcome (in the test with Triticum aestivum [13]; in the test with Echinochloa crus-galli [14]; with Sorghum bicolor [15]; in test [16]; with Radish [17]; in the test on Cucumis sativus [18]) was inactive.

For the origin of these results see ChEMBL document CHEMBL1142895, “Discovery of a new insecticide lead by optimizing a target-diverse scaffold: tetrazolinone derivatives” (2007).
